Data set [1] addresses Voltage-gated inwardly rectifying potassium channel KCNH2 (Homo sapiens, UniProt Q12809). Put plainly: Inhibition of human ERG.
The nature of data set [2]: Inhibition of Cytochrome P450. It is filed as ADME.
For data set [3], the target named is T1, Lysophosphatidic acid receptor 3 (Homo sapiens) (UniProt Q9UBY5).
T1 sequence (whole entry): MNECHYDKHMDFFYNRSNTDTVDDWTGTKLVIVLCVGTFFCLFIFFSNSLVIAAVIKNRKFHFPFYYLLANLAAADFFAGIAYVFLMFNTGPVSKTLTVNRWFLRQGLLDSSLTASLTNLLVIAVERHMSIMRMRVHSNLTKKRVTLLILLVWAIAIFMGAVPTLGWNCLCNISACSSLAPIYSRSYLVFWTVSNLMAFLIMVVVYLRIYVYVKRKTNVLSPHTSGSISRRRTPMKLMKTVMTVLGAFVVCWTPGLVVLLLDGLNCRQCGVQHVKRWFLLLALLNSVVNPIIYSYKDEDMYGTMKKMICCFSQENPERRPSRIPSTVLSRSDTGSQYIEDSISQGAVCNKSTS
Put plainly: Antagonist activity at human recombinant LPA3 expressed in chem-1 cells assessed as inhibition of LPA-induced intracellular calcium mobilization at 30 uM incubated for 30 mins prior to LPA-challenge measured over 100 secs by FLIPR assay. It is filed as functional, cell-based. The method in brief: (§1)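 Calcium-optimized Chem-1 cells stably expressing human LPA1 or LPA3 (parental line with ionomycin as counterscreen), seeded 10,000/well the day before. Calcium-4 dye in HBSS/20 mM HEPES/2.5 mM probenecid loaded 30 min at 37 °C; compound added, 30 min at room temperature in the dark; LPA (18:1) 1 μM final. Peak fluorescence read over 100 s; IC50 from 10-concentration 4-parameter logistic fit, mean of at least three runs.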

Data set [4] can be described thus: Inhibition of LPA-induced proliferation of HLF incubated for 1 hr prior to LPA-challenge measured after 48 hrs by BrdU incorporation assay. The settings on record: Homo sapiens. Background: Uptake of a labelled nucleoside into DNA is a usual measure of proliferation.
Data set [5] has as its target T2, Lysophosphatidic acid receptor 1 (Homo sapiens, UniProt Q92633). Put plainly: Antagonist activity at human recombinant LPA1 expressed in chem-1 cells assessed as inhibition of LPA-induced intracellular calcium mobilization incubated for 30 mins prior to LPA-challenge measured over 100 secs by FLIPR assay. The data set is classed as functional, cell-based. In a few lines: as §1
For orientation: Calcium assays in cells follow changes in intracellular calcium, usually with a dye or a luminescent sensor.

Data set [6] has as its target T2, Lysophosphatidic acid receptor 1. Description: Antagonist activity at LPA1 in human lung fibroblasts assessed as inhibition of LPA-induced contraction after 18 hrs by 3D collagen gel contraction assay. The data set is classed as functional. The method in brief:
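NHLFs (healthy nonsmoking donors, passages 5–9) at 2.5 × 10⁵ cells/well, mixed 1:4 with collagen lattice; gels polymerized 2 h at 37 °C, then basal medium with 0.1% FBS, 0.1% fatty acid-free BSA and vehicle or antagonist added. Gels detached, LPA (18:1) 15 μM added; after 18 h, contraction quantified by gel disc weight.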

The nature of data set [7]: Inhibition of LPA-induced proliferation of HLF at 1 uM incubated for 1 hr prior to LPA-challenge measured after 48 hrs by BrdU incorporation assay. It is filed as functional. The settings on record: Homo sapiens. In a few lines: (§2)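 NHLFs (passages 5–9) seeded on collagen I at 5 × 10³ cells/well overnight in complete medium, then starved 24 h in basal medium with 0.1% FBS and 0.1% fatty acid-free BSA. Stimulated with LPA (18:1) 15 μM in the presence of antagonist; proliferation read as BrdU incorporation with a commercial kit.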

In data set [8] the target is T2, Lysophosphatidic acid receptor 1. Description: Antagonist activity at human recombinant LPA1 expressed in chem-1 cells assessed as inhibition of LPA-induced intracellular calcium mobilization at 30 uM incubated for 30 mins prior to LPA-challenge measured over 100 secs by FLIPR assay. It is filed as functional, cell-based. In a few lines:
as §1

In data set [9] the target is T3, Lysophosphatidic acid receptor 3 (Homo sapiens, UniProt Q9UBY5).
T3 sequence (Q9UBY5 whole entry): T1 sequence (whole entry)
Description: Antagonist activity at human recombinant LPA3 expressed in chem-1 cells assessed as inhibition of LPA-induced intracellular calcium mobilization incubated for 30 mins prior to LPA-challenge measured over 100 secs by FLIPR assay. It is filed as functional, cell-based. The method in brief:
as §1

The test system of the next data set is Mus musculus. Description: Antifibrosis activity in C57BL6/J mouse assessed as inhibition of LPA-stimulated histamine release at 100 mg/kg, po dosed 2 hrs prior to LPA-challenge by ELISA. Also noted: dose 100 mg/kg. It is filed as functional, organism-based. In a few lines: (§3)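 Male C57BL6/J mice, 7–9 weeks old, given compound orally 2 h before intravenous LPA 100 μg/mouse (in 0.1% fatty acid-free BSA). Killed 3 min after LPA; EDTA plasma histamine measured by ELISA and plasma drug levels by LC/MS. n = 5–8 mice, mean ± SEM; one-way ANOVA with Dunnett's test versus LPA vehicle control.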

Data set [10] is described as follows: Inhibition of LPA-induced proliferation of HLF at 10 uM incubated for 1 hr prior to LPA-challenge measured after 48 hrs by BrdU incorporation assay. The data set is classed as functional. Conditions: Homo sapiens. The method in brief:
as §2

Another data set concerns Plasma. Put plainly: Ratio of plasma concentration of AM095 to plasma concentration of compound in C57BL6/J mouse at 100 mg/kg, po dosed 2 hrs prior to LPA-challenge by LC/MS spectrometry. It is filed as ADME, organism-based. Also on record: dose 100 mg/kg, route oral. Conditions: in vivo. In a few lines: as §3

This note sets out measurements from ChEMBL document CHEMBL2176934 (J Med Chem, 2012).

Molecules are shown by their SMILES. The source made the active and inactive calls. No cut-off for these calls is given here.

Chain of Voltage-gated inwardly rectifying potassium channel KCNH2 (Q12809 whole entry): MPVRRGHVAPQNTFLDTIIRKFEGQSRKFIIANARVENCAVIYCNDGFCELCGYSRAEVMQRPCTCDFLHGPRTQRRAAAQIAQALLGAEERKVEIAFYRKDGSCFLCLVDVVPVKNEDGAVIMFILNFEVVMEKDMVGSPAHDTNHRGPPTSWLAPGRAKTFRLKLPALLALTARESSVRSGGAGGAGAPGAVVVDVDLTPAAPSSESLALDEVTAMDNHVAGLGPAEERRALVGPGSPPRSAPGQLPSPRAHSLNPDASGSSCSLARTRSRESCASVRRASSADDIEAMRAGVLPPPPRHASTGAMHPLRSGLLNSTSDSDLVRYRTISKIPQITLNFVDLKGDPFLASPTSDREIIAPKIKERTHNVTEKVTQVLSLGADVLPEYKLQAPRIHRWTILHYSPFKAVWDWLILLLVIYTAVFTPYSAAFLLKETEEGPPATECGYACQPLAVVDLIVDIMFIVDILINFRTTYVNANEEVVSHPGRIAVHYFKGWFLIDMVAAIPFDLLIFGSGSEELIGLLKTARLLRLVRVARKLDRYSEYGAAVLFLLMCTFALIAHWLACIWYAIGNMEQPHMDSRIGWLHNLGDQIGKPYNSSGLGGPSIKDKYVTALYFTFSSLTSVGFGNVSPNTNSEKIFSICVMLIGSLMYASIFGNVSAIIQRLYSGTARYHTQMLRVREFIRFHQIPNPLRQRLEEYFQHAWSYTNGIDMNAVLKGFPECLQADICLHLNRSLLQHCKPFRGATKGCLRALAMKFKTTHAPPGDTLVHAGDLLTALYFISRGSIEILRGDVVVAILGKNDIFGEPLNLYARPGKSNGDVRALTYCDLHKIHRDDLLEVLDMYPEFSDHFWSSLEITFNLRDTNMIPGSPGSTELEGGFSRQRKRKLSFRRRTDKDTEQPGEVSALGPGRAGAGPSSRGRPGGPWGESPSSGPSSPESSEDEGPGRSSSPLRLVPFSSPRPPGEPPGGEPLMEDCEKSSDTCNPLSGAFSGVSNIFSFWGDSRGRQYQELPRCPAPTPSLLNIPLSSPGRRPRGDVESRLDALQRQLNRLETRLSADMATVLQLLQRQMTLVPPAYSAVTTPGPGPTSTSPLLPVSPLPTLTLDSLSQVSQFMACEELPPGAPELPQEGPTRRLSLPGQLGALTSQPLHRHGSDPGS
T2 sequence (Q92633 whole entry): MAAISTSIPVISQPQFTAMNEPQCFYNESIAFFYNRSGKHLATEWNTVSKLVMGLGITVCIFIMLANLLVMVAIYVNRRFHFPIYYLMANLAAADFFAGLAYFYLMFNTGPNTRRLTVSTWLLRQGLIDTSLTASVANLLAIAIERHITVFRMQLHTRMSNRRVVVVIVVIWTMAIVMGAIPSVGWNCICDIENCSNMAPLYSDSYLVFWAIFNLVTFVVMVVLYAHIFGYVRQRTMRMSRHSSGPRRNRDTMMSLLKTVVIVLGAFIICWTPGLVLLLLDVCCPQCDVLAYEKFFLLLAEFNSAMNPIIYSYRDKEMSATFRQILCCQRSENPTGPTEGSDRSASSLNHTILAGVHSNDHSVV

For `CCc1nnn(-c2ccc(-c3ccc(C4(C(=O)O)CC4)cc3)cc2)c1NC(=O)O[C@H](C)c1ccccc1`, the “inhibition (INH)” value in data set [1] and in data set [2] was “Not Active” each time. Also, the inhibition in data set [3] came to 63%. Further, the IC50 in data set [4] came out at 16 nM; in data set [5], 42 nM.

As for `Cc1nnn(-c2ccc(-c3ccc(C4(c5nnn[nH]5)CC4)cc3)cc2)c1NC(=O)O[C@H](C)c1ccccc1`, the “inhibition (INH)” value in [1] and in data set [2] was “Not Active” in each case. The inhibition in data set [3] is 28%. For the same molecule, the IC50 in data set [4] stood at 105 nM; in data set [5], 23 nM.

In the case of `C[C@@H](OC(=O)Nc1c(-c2ccc(-c3ccc(C4(C(=O)NS(C)(=O)=O)CC4)cc3)cc2)nnn1C)c1cccc(C(F)(F)F)c1`, the “inhibition (INH)” value in [1] and in [2] was “Not Active” in each case. Also, the inhibition result in data set [6] was “inactive”. Also, the values for the IC50 in data set [4] and in data set [5] were 331 nM and 24 nM, respectively.

As to `Cc1nnn(-c2ccc(-c3ccc(C4(C(=O)NS(C)(=O)=O)CC4)cc3)cc2)c1NC(=O)O[C@H](C)c1ccccc1`, the “inhibition (INH)” value in data set [1] and in [2] was “Not Active” in each case. Further, in data set [3], the inhibition worked out at 7%. The values for the IC50 in [4] and in data set [5] were 60 nM and 32 nM, respectively.

As to `C[C@@H](OC(=O)Nc1c(-c2ccccc2F)cnn1C)c1ccccc1Cl`, the “inhibition (INH)” value in [1] and in [2] was “Not Active” in each case. Half-maximal inhibition in data set [4] (IC50) required 810 nM. This molecule came in with an inhibition at 1 µM in [7] of over 50%. In addition, in data set [8], the inhibition is over 97%.

As for `CC(OC(=O)Nc1c(-c2ccccc2)cnn1C)c1ccccc1Cl` (racemic), the “inhibition (INH)” value in [1] and in [2] was “Not Active” throughout. Moreover, the inhibition in data set [8] was over 97%. Moreover, the IC50 in data set [9] is over 30000 nM.

Consider `Cc1noc(-c2ccc(-c3ccc(CC(=O)O)cc3)cc2)c1NC(=O)O[C@H](C)c1ccccc1`, for which the inhibition entry in the data set on Mus musculus was “Active”.

Take `Cc1csc2c(N[C@@H](C)CN3CCN(S(=O)(=O)c4ccc(Cl)c(Cl)c4)CC3)ncnc12`: the inhibition entry in data set [6] is “inactive”. In addition, the inhibition at 10 µM in data set [10] is under 50%.

For `Cc1nnn(-c2ccc(-c3ccc(C4(C(=O)O)CC4)cc3)cc2)c1NC(=O)O[C@H](C)c1ccccc1`, the “inhibition (INH)” value in data set [1] and in data set [2] was “Not Active” each time. The inhibition in data set [3] was 20%; in data set [6] it was “Dose-dependent effect”. The Ratio in the data set with Plasma is on record as over 65. Also, the inhibition result with Mus musculus was “Active”. In [4], this molecule registered a concentration for half-maximal inhibition (IC50) of 4 nM.

Regarding `CC(OC(=O)Nc1c(-c2ccc(F)cc2)cnn1C)c1ccccc1Cl` (racemic), the “inhibition (INH)” value in [1] and in data set [2] was “Not Active” in each case. Moreover, in [8], the inhibition was over 97%. In addition, in [9], the IC50 is over 30000 nM.

As usually defined, the inhibition is the relative decrease from the control value, in per cent. The term IC50 denotes the concentration needed to halve the response being measured.
